Assay results from article PMC4401318 (ACS Chemical Neuroscience, 2015).
“Also recorded” adds a separate entry of the source. Marks after values point to notes of the source that are not given here.

How the values were obtained:
[1] = target: T1, DOP receptor (Homo sapiens, UniProt P41143); settings: agonist DPDPE; ref 4b; cited from earlier work
[2] = target: T2, KOP receptor (Homo sapiens, UniProt P41145); experiment: biochemical
[3] = target: T2, KOP receptor; settings: agonist U69,593; ref 4b; cited from earlier work
[4] = target: T3, NOP receptor (Homo sapiens, UniProt P41146); experiment: [35S]GTPγS binding stimulation; assay type: biochemical; settings: for intrinsic (agonist) activity in [35S]GTPγS assay at any of the opioid receptors: NOP, KOP, MOP and DOP, up to 10 μM; for [35S]GTPγS NOP % stim: compared to standard agonist N/OFQ
[5] = target: T3, NOP receptor; experiment: Inhibition of agonist-stimulated [35S]GTPγS binding, NOP; assay type: biochemical; settings: for nature of antagonism at NOP: agonist nociceptin concentration-response curves
[6] = target: T4, MOP receptor (Homo sapiens, UniProt P35372); settings: cited from earlier work
[7] = target: T1, DOP receptor; experiment: [35S]GTPγS binding stimulation; assay type: biochemical; settings: for [35S]GTPγS DOP % stim: compared to standard agonist DPDPE
[8] = target: T4, MOP receptor; experiment: biochemical
[9] = target: T2, KOP receptor; experiment: Inhibition of agonist-stimulated [35S]GTPγS binding, KOP; assay type: biochemical; settings: agonist U69,593 concentration-response curves; listed as AT-076
Procedure, shortened: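 CHO cells stably expressing human KOP cDNA, grown in DMEM/10% FBS with 0.4 mg/mL G418. Membranes were washed into 20 mM HEPES, 10 mM MgCl2, 100 mM NaCl, pH 7.4. Membranes (8–15 μg protein) were incubated 60 min at 25 °C with 50 pM [35S]GTPγS and 10 μM GDP. U69,593 concentration–response curves were run at several fixed test-compound concentrations. Binding was read by filtration and scintillation counting. Antagonism type was assigned by Schild regression.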

[10] = target: T1, DOP receptor; experiment: Inhibition of agonist-stimulated [35S]GTPγS binding, DOP; assay type: biochemical
[11] = target: T3, NOP receptor; experiment: Radioligand competition binding, NOP
[12] = target: T4, MOP receptor; assay type: biochemical
[13] = target: T2, KOP receptor; experiment: Radioligand competition binding, KOP
[14] = target: T1, DOP receptor; experiment: Radioligand competition binding, DOP

SMILES | [35S]GTPγS KOP % stim [2] [%] | EC50 [4] [µM] | intrinsic (agonist) activity in [35S]GTPγS assay at any of the opioid receptors [4] | [35S]GTPγS NOP % stim [4] [%] | [35S]GTPγS DOP % stim [7] [%] | [35S]GTPγS MOP % stim [8] [%] | EC50 [2] [µM] | EC50 [8] [µM] | Ki [13] [nM] | Ki [14] [nM] | further results
CC(C)[C@@H](CN1CC[C@@](C)(c2cccc(O)c2)[C@@H](C)C1)NC(=O)[C@H]1Cc2ccc(O)cc2CN1 [JDTic, (3R)-7-hydroxy-N-((1S)-1-{[(3R,4R)-4-(3-hydroxyphenyl)-3,4-dimethyl-1-piperidinyl]methyl}-2-methylpropyl)-1,2,3,4-tetrahydro-3-isoquinolinecarboxamide, reference compound] | 0 | > 10 | no intrinsic activity | 0 | 0 | 0 | – | – | – | – | Ke DOP (antagonist potency) [1]: 79.3 ± 9.3 ^f nM; Ke KOP (antagonist potency) [3]: 0.01 ± 0.00 ^f nM; intrinsic activity in [35S]GTPγS functional assay at NOP ([4]; compound alone): no intrinsic activity; Kb [5]: 680.2 ± 2.35 nM; nature of antagonism at NOP [5]: noncompetitive antagonism; Ke MOP (antagonist potency) [6]: 3.41 ± 0.36 ^f nM
CC(C)[C@@H](CN1CCC(c2cccc(O)c2)CC1)NC(=O)[C@H]1Cc2ccc(O)cc2CN1 [Compound 6, (R)-7-Hydroxy-N-((S)-1-(4-(3-hydroxyphenyl)piperidin-1-yl)-3-methylbutan-2-yl)-1,2,3,4-tetrahydroisoquinoline-3-carboxamide] | 0 | – | no intrinsic (agonist) activity | 0 | 0 | 0 | > 10 | > 10 | – | – | nature of antagonism at KOP [9]: noncompetitive antagonist profile; also recorded: insurmountable antagonism; nature of antagonism at NOP ([5]; listed as AT-076): noncompetitive antagonist profile; also recorded: insurmountable antagonism; EC50 [7]: > 10 µM; Kb [10]: 24.9 ± 13 nM; nature of antagonism at DOP ([10]; agonist DPDPE concentration-response curves, listed as AT-076): competitive antagonist; also recorded: competitive antagonism; increase in NOP binding affinity compared with JDTic ([11]; ratio of Ki): 10 fold; Ke more potent than that of JDTic ([12]; at the MOP and DOP receptors): 3–6 fold; nature of antagonism at MOP ([12]; listed as AT-076): competitive antagonist; also recorded: competitive antagonism
C[C@H]1CN(C2CCCCCCC2)CC[C@@]1(C)c1cccc(O)c1 [Compound 3, 3-((3R,4R)-1-Cyclooctyl-3,4-dimethylpiperidin-4-yl)phenol] | 0 | – | – | – | – | – | > 10 | – | 68.1 ± 2.21 | 2910 ± 834 | –
C[C@H]1CN(C[C@H]2Cc3ccc(O)cc3CN2)CC[C@@]1(C)c1cccc(O)c1 [Compound 4, (R)-3-(((3R,4R)-4-(3-Hydroxyphenyl)-3,4-dimethylpiperidin-1-yl)methyl)-1,2,3,4-tetrahydroisoquinolin-7-ol] | – | – | – | – | – | 0 | – | > 10 | 410 ± 130 | 205 | –
Cc1cccc2c1CC[C@H](CN1CCC(c3c(Cl)cccc3Cl)CC1)C[C@@H]2O [SB-612111, (−)-cis-1-methyl-7-[[4-(2,6-dichlorophenyl)piperidin-1-yl]methyl]-6,7,8,9-tetrahydro-5H-benzocyclohepten-5-ol, reference compound] | – | – | – | 0 | – | – | – | – | – | – | –
CC(C)[C@@H](CN1CCC(c2ccccc2)CC1)NC(=O)[C@H]1Cc2ccc(O)cc2CN1 [Compound 8, (R)-7-Hydroxy-N-((S)-3-methyl-1-(4-phenylpiperidin-1-yl)butan-2-yl)-1,2,3,4-tetrahydroisoquinoline-3-carboxamide] | 72.3 ± 4 | 0.0533 ± 0.0121 | – | 18.3 ± 1.3 | – | 0 | 0.408 ± 0.041 | – | 2.15 ± 0.82 | > 10000 | Ki [11]: 10.9 ± 2.14 nM
C[C@H]1CN(C[C@H]2Cc3ccccc3CN2)CC[C@@]1(C)c1cccc(O)c1 [Compound 5, 3-((3R,4R)-3,4-Dimethyl-1-(((R)-1,2,3,4-tetrahydroisoquinolin-3-yl)methyl)piperidin-4-yl)phenol] | 0 | > 10 | no intrinsic activity | 0 | 0 | 0 | > 10 | > 10 | 19.5 ± 6.6 | 38.8 ± 9.9 | EC50 [7]: > 10 µM
CC(C)[C@@H](CN1CCC(c2cccc(O)c2)CC1)NC(=O)[C@H]1Cc2ccccc2CN1 [Compound 7, (R)-N-((S)-1-(4-(3-Hydroxyphenyl)piperidin-1-yl)-3-methylbutan-2-yl)-1,2,3,4-tetrahydroisoquinoline-3-carboxamide] | 0 | > 10 | – | 7.0 ± 3.2 | – | – | > 10 | – | 100 ± 0.9 | 1400 ± 111 | –
